# From ChEMBL document CHEMBL3085627 (J Med Chem, 2013)
# Tests used:
# D(2) dopamine receptor [1] = target: T1, D(2) dopamine receptor (Homo sapiens, UniProt P14416); assay: Agonist activity at human dopamine D2L receptor expressed in CHO […] assessed as inhibition of forskolin-stimulated cAMP production after 30 mins by Alphascreen assay; format: functional, cell-based
# How it was run: (§1)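 Concentration-response curves are fitted to the operational model of agonism to derive functional affinity (pKA) and efficacy (τ). The transduction coefficient log(τ/KA) is calculated per pathway, and bias is expressed as ΔΔlog(τ/KA). Statistical comparison uses Student's t-test.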
# D(2) dopamine receptor [2] = target: T1, D(2) dopamine receptor; assay: Displacement of [3H]-spiperone from human dopamine D2L receptor expressed in CHO cell membranes after 3 hrs by liquid scintillation counting analysis
# How it was run: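 Competition against the radiolabeled antagonist [3H]spiperone at human D2L receptor in FlpIn CHO cell membranes. Affinity is reported as Ki.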
# D(2) dopamine receptor [3] = target: T1, D(2) dopamine receptor; assay: Agonist activity at human dopamine D2L receptor expressed in CHO […] assessed as phosphorylation of ERK1/2 by Alphascreen assay; format: cell-based; how it was run: as §1
# D(2) dopamine receptor [4] = target: T1, D(2) dopamine receptor; settings: CHO
# T1 sequence (P14416 whole entry): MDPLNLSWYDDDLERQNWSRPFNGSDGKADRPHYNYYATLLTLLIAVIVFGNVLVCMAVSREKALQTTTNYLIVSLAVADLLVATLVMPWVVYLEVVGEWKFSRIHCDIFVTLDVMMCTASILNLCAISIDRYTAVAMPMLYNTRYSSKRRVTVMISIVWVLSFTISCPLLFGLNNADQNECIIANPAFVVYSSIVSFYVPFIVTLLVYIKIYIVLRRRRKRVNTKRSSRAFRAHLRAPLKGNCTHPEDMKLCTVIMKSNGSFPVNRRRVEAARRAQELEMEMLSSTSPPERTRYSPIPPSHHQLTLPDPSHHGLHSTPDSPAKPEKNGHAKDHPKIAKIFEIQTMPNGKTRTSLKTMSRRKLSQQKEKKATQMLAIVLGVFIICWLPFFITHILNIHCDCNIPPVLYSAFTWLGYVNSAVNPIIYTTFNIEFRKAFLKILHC
SMILES,pKA (D(2) dopamine receptor [1]),Ki (D(2) dopamine receptor [2]) [nM],pKA (D(2) dopamine receptor [3]),KiH (D(2) dopamine receptor [4]) [nM],KiL (D(2) dopamine receptor [4]) [µM]
CCOC(=O)N[C@H]1CC[C@H](CCN2CCc3ccccc3C2)CC1,7.23,–,–,–,–
CC(C)(C)OC(=O)Nc1ccc(CCN2CCc3ccccc3C2)cc1,5.95,550,–,–,–
CN(C)C(=O)N[C@H]1CC[C@H](CCN2CCc3ccccc3C2)CC1,7.19,–,–,–,–
CC(C)(C)OC(=O)N[C@H]1CC[C@H](CCN2CCc3ccccc3C2)CC1,6.45,–,7.1,–,–
O=C(N[C@H]1CC[C@H](CCN2CCc3ccccc3C2)CC1)Oc1ccccc1,5.67,912,–,–,–
CC(C)(C)OC(=O)N[C@H]1CC[C@H](CCN2CCN(c3cccc(Cl)c3Cl)CC2)CC1,7.11,–,7.51,–,–
CC(C)(C)OC(=O)N[C@H]1CC[C@H](CN2CCN(c3cccc(Cl)c3Cl)CC2)CC1,6.27,309,5.43,–,–
CC(C)(C)OC(=O)N[C@H]1CC[C@@H](CCN2CCc3ccccc3C2)CC1,7.34,–,–,–,–
NCCc1ccc(O)c(O)c1,–,–,–,58,3.42
CC(C)(C)OC(=O)NC[C@H]1CC[C@H](CN2CCN(c3cccc(Cl)c3Cl)CC2)CC1,6.95,148,6.86,–,–
CN(C)C(=O)N[C@H]1CC[C@H](CCN2CCN(c3cccc(Cl)c3Cl)CC2)CC1,–,–,7.61,–,–
CC(C)(C)NC(=O)N[C@H]1CC[C@H](CCN2CCc3ccccc3C2)CC1,6.72,245,–,–,–
CC(C)(C)OC(=O)NC[C@H]1CC[C@H](CN2CCc3ccccc3C2)CC1,6.82,1150,6.69,–,–
CC(=O)N[C@H]1CC[C@H](CCN2CCc3ccc(C#N)cc3C2)CC1,–,23.4,–,–,–
CC(C)(C)OC(=O)N[C@H]1CC[C@H](CN2CCc3ccccc3C2)CC1,7.18,355,7.48,–,–
CC(C)(C)OC(=O)N[C@H]1CC[C@H](CCN2CCc3ccc([N+](=O)[O-])cc3C2)CC1,–,380,–,–,–
CC(C)(C)OC(=O)N[C@H]1CC[C@@H](CCN2CCN(c3cccc(Cl)c3Cl)CC2)CC1,6.73,–,6.79,–,–
CN(C)C(=O)N[C@H]1CC[C@@H](CCN2CCc3ccccc3C2)CC1,6.96,–,–,–,–
CC(C)(C)OC(=O)N[C@H]1CC[C@H](CCN2CCCN(c3cccc(Cl)c3Cl)CC2)CC1,–,10.5,–,–,–
CC(C)(C)OC(=O)N[C@H]1CC[C@H](CCN2CCc3ccc(C#N)cc3C2)CC1,6.81,2240,–,–,–
CC(=O)N[C@H]1CC[C@H](CCN2CCc3ccccc3C2)CC1,6.85,–,–,–,–
CC(C)OC(=O)N[C@H]1CC[C@H](CCN2CCc3ccccc3C2)CC1,6.3,1480,–,–,–
CC(C)COC(=O)N[C@H]1CC[C@H](CCN2CCc3ccccc3C2)CC1,6.05,5250,–,–,–
CN(C)C(=O)NC[C@H]1CC[C@H](CN2CCN(c3cccc(Cl)c3Cl)CC2)CC1,6.92,42.7,7.56,–,–
